Where a chain is given by its changes, count along the chain named.
Assays:
Conditions in all cases: stereoisomer not certain
[1] = target: T1, OR2T7 (Homo sapiens) (UniProt P0C7T2)
T1 sequence (whole entry): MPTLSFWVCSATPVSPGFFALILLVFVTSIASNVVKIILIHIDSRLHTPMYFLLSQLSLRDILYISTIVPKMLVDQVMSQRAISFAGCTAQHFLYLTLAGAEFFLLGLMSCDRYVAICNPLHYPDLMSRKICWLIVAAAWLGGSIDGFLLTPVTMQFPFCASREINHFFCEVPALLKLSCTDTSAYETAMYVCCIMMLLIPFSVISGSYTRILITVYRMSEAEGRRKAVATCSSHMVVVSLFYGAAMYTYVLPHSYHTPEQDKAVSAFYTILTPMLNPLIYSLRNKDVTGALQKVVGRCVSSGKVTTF
In short: (§1)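 Transient luciferase assays in mammalian cell lines were common, though methods varied by source. The values come from published papers and their supplementary material, with extra details from the original authors when needed. Responsive refers to a measured signal the original authors judged statistically different from baseline, and non-responsive (inactive) to the remainder.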

[2] = target: T2, OR2T8 (Homo sapiens) (UniProt A6NH00)
T2 sequence (whole entry): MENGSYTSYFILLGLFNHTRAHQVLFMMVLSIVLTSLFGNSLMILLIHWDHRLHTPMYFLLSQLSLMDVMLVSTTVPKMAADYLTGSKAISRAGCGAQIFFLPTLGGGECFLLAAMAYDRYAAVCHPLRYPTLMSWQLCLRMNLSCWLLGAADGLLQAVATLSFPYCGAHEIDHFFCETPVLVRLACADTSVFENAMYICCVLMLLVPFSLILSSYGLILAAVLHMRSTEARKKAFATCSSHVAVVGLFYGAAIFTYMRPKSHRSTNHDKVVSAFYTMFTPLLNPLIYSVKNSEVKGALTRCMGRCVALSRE
In short: as §1

[3] = target: T3, OR2V1 (Homo sapiens) (UniProt Q8NHB1)
T3 sequence (whole entry): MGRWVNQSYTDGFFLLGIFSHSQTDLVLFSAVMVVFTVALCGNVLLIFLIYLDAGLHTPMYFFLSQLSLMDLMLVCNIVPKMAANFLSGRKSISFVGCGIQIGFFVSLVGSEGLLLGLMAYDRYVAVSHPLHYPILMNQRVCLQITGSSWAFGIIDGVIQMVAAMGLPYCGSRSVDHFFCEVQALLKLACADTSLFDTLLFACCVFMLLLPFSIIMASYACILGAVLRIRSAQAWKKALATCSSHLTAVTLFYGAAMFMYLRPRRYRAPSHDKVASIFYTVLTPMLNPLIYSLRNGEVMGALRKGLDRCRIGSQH
In short: as §1

[4] = target: T4, OR2V2 (Homo sapiens) (UniProt Q96R30)
T4 sequence (whole entry): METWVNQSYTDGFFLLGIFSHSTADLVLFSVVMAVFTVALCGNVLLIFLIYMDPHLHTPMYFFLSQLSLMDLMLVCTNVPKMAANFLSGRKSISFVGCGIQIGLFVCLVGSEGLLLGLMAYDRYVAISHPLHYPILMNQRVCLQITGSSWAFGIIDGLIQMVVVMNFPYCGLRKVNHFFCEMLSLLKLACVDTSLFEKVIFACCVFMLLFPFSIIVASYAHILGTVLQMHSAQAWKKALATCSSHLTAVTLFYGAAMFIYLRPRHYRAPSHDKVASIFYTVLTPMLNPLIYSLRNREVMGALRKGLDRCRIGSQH
In short: as §1

[5] = target: T5, OR2W1 (Homo sapiens) (UniProt Q9Y3N9)
T5 sequence (whole entry): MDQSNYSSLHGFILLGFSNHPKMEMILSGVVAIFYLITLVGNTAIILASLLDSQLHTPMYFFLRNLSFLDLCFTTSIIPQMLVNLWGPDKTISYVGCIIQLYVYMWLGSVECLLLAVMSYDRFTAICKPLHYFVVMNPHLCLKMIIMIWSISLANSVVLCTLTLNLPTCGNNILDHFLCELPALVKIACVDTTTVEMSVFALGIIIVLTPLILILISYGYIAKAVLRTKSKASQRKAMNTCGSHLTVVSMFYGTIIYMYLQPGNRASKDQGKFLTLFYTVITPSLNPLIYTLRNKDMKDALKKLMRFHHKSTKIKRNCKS
In short: as §1

[6] = target: T6, OR2W3 (Homo sapiens) (UniProt Q7Z3T1)
T6 sequence (whole entry): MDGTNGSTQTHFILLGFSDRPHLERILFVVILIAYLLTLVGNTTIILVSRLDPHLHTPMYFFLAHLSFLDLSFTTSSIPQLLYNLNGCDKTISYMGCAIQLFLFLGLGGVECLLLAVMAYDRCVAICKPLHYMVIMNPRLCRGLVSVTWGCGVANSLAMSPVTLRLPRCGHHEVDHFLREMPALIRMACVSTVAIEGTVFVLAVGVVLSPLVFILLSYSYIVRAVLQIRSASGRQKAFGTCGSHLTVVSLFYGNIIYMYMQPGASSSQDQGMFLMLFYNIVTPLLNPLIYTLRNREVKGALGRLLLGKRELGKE
In short: as §1

[7] = target: T7, OR2Y1 (Homo sapiens) (UniProt Q8NGV0)
T7 sequence (whole entry): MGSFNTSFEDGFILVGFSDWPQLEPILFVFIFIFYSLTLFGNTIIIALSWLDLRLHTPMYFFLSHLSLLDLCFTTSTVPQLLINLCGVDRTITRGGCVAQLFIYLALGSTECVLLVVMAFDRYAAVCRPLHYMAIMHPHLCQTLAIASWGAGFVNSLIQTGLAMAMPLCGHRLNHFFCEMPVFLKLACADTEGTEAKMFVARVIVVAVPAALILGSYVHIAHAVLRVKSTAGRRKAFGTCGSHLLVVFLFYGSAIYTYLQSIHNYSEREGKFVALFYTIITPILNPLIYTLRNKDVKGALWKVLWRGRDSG
In short: as §1

[8] = target: T8, OR2Z1 (Homo sapiens) (UniProt Q8NG97)
T8 sequence (whole entry): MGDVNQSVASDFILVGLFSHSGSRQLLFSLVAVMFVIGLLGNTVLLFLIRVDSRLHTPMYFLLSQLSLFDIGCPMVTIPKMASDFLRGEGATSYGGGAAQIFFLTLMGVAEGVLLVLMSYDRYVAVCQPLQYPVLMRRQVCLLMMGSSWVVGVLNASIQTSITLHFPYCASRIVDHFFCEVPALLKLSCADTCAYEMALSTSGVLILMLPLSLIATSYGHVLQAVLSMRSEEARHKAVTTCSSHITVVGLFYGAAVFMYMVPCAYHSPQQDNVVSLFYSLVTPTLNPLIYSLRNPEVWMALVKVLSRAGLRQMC
In short: as §1

[9] = target: T9, OR3A1 (Homo sapiens) (UniProt P47881)
T9 sequence (whole entry): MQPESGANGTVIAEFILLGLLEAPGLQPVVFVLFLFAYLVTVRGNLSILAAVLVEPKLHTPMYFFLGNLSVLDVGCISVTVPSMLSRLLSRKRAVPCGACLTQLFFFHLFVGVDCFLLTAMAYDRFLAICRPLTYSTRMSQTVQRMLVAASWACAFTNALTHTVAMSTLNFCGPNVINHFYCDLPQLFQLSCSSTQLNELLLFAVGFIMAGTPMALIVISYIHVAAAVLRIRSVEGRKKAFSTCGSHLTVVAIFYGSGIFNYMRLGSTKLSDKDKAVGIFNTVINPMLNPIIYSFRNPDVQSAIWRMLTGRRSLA
In short: as §1

[10] = target: T10, OR3A2 (Homo sapiens) (UniProt P47893)
T10 sequence (whole entry): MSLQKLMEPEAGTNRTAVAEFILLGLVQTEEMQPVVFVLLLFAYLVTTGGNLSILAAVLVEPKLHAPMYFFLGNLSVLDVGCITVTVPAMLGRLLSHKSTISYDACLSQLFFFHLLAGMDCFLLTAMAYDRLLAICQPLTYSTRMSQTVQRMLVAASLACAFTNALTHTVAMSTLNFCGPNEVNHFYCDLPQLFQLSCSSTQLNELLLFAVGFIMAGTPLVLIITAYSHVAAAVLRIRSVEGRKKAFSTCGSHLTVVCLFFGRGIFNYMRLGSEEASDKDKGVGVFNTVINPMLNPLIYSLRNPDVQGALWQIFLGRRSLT
In short: as §1

[11] = target: T11, OR3A3 (Homo sapiens) (UniProt P47888)
T11 sequence (whole entry): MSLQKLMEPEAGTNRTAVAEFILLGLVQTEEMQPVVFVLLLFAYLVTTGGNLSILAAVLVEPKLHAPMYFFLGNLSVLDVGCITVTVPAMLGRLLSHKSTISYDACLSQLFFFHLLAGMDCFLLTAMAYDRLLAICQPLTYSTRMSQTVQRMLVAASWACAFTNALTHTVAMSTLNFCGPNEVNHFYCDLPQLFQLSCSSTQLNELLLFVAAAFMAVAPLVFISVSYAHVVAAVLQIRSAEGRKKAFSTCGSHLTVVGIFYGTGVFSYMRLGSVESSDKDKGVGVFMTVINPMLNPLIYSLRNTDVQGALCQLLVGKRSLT
In short: as §1

[12] = target: T12, OR2W5P (Homo sapiens) (UniProt A6NFC9)
T12 sequence (whole entry): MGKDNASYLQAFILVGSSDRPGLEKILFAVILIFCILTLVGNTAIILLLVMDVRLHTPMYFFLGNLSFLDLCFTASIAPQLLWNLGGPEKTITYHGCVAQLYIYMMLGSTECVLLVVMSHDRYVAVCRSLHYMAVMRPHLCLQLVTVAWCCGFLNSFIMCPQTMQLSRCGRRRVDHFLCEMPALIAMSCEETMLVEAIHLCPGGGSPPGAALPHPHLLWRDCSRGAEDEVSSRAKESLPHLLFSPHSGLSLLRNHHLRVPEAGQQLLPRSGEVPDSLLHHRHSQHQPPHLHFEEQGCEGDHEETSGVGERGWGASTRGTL
In short: as §1

[13] = tested on: T13, OR2T6 C23G
T13 sequence (whole entry): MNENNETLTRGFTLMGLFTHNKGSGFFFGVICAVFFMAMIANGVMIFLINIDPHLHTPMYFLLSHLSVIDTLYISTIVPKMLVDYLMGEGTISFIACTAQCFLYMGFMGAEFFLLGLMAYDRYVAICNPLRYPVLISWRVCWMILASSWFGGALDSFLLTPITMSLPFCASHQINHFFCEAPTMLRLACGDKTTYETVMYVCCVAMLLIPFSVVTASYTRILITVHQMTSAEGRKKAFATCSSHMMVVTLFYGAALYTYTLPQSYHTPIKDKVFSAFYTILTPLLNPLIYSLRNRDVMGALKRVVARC
In short: as §1

[14] = tested on: T14, OR2T7
T14 sequence (whole entry): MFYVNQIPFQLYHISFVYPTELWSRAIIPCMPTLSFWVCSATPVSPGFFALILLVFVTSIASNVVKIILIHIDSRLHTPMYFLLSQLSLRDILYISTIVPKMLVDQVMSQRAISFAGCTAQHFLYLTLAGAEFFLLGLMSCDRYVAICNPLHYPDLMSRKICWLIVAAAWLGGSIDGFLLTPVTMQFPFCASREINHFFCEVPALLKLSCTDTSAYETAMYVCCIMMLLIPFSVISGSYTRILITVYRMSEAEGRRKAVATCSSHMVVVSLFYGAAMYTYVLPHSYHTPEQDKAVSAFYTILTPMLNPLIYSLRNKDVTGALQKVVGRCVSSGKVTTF
In short: as §1

[15] = tested on: T15, OR2W1 G96V
T15 sequence (whole entry): T5 sequence (whole entry) with G96V
In short: as §1

[16] = tested on: T16, OR2Y1
T16 sequence (whole entry): T7 sequence (whole entry) with V200L
In short: as §1

[17] = tested on: T17, OR3A1
T17 sequence (whole entry): T9 sequence (whole entry) with R125Q
In short: as §1

[18] = tested on: T18, OR3A2 R317K
T18 sequence (whole entry): T10 sequence (whole entry) with R317K
In short: as §1

Measured: odorant receptor agonist call;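 note: active if original authors judged signal statistically different from baseline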

CC1CCCCCCCCCCCCC(=O)C1 (centres undefined)
not listed: [12] | [13] | [14] | [15] | [16] | [17] | [18]
inactive: all other assays above

CC(=O)c1ccccc1N
inactive: [5]

CC(=O)c1c(C)c([N+](=O)[O-])c(C(C)(C)C)c([N+](=O)[O-])c1C
not listed: [12] | [13] | [14] | [15] | [16] | [17] | [18]
inactive: all other assays above

CCCCCC(S)C(C)CO (centres undefined)
not listed: [13] | [14] | [15] | [16] | [17] | [18]
inactive: all other assays above

CC1=NC(C)C(C)S1 (centres undefined)
not listed: [1]
inactive: all other assays above

CCOC(C)OCC
inactive: [5]

CCCCC(=O)CC
active: [5]
